Reference: ChEMBL document CHEMBL3352730, “Synthesis and effects on cell viability of flavonols and 3-methyl ether derivatives on human leukemia cells” (Eur J Med Chem, 2014)

Tested on: not listed separately
Assay: Cytotoxicity against human HL60 cells after 72 hrs by MTT assay
Format: functional, cell-based
Details: HL-60, 72 h
How it was run: (§1)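 MTT colorimetric assay with 72 h continuous exposure. IC50 was fitted per experiment by non-linear regression. Values are means with SE from at least three independent experiments, each run in triplicate.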

SMILES | IC50 [µM]
COc1ccc(-c2oc3cc(OC)ccc3c(=O)c2OC)cc1 | 122
COc1ccc(-c2oc3ccccc3c(=O)c2OC)cc1 | 39
COc1ccccc1-c1oc2ccccc2c(=O)c1O | 30
COc1ccc2c(=O)c(OC)c(-c3cc(OC)c(OC)c(OC)c3)oc2c1 | 21
COc1c(-c2ccc(Cl)cc2)oc2ccccc2c1=O | 26
COc1ccc(-c2oc3ccccc3c(=O)c2O)c(OC)c1C | 32
COc1cc(-c2oc3ccccc3c(=O)c2O)cc(OC)c1OC | 138
COc1ccccc1-c1oc2ccccc2c(=O)c1OC | 98
O=c1c(O)c(-c2ccc(O)c(O)c2)oc2cc(O)cc(O)c12 [QUERCETIN] | 47
COc1cc([C@@H]2c3cc4c(cc3[C@@H](O[C@@H]3O[C@@H]5CO[C@@H](C)O[C@H]5[C@H](O)[C@H]3O)[C@H]3COC(=O)[C@H]23)OCO4)cc(OC)c1O [ETOPOSIDE] | 0.6
COc1ccc(-c2oc3cc(OC)ccc3c(=O)c2O)cc1 | 148
O=c1c(O)c(-c2ccccc2Cl)oc2ccccc12 | 10.7
COc1ccc2c(=O)c(O)c(-c3cc(OC)c(OC)c(OC)c3)oc2c1 | 34
COc1cc(O)c2c(=O)c(OC)c(-c3ccc(OC)c(OC)c3)oc2c1 [RETUSIN] | 28
COc1c(-c2ccc(Br)cc2)oc2ccccc2c1=O | 21
COc1ccc(-c2oc3ccccc3c(=O)c2OC)c(OC)c1 | 34
O=c1c(O)c(-c2ccc(Cl)cc2)oc2ccccc12 | 102
COc1ccc(-c2oc3ccccc3c(=O)c2OC)c(OC)c1C | 96
COc1ccc2c(=O)c(OC)c(-c3ccc(OC)c(C)c3OC)oc2c1 | 27
COc1ccc(-c2oc3ccccc3c(=O)c2O)c(OC)c1 | 53
COc1c(-c2cccc3ccccc23)oc2ccccc2c1=O | 16

Tested on: Raji
Assay: Cytotoxicity against human Raji cells after 72 hrs by MTT assay
Format: functional, cell-based
Details: not given
How it was run: as §1

SMILES | IC50 [µM]
O=c1c(O)c(-c2ccccc2Cl)oc2ccccc12 | > 30

Tested on: HL-60
Assay: Induction of apoptosis in human HL60 cells at 30 uM after 24 hrs by propidium iodide staining based flow cytometry (reference value: 3.8 +/- 0.6%)
Format: functional
Details: not given

SMILES | Activity [%]
O=c1c(O)c(-c2ccccc2Cl)oc2ccccc12 | 14.9

Tested on: not listed separately
Assay: Cytotoxicity against human HL60/MX1 cells after 72 hrs by MTT assay
Format: functional, cell-based
Details: HL60/MX1, 72 h
How it was run: as §1

SMILES | IC50 [µM]
O=c1c(O)c(-c2ccccc2Cl)oc2ccccc12 | > 30
